# Laboratory results from ChEMBL document CHEMBL1139368, “Pt(II) complexes of a combretastatin A-4 analogous chalcone: effects of conjugation on cytotoxicity, tumor specificity, and long-term tumor growth suppression” (J Med Chem, 2009).
# Activity calls are given as the source filed them. The rule behind the calls is not given here.
# Assays:
# [1] = test system: SW480; assay: Cytotoxicity against human SW480 cells after 96 hrs by SRB assay; assay type: functional, cell-based; conditions: SW480, 96 h
# Outline: (§1)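 Monolayer cultures in RPMI 1640 with 10% heat-inactivated FBS and streptomycin/penicillin, 37 °C, 5% CO₂. Cells seeded day 0 at densities giving exponential growth, exposed day 1 to 0.001–10 μM, SRB read day 5 (96 h exposure); surviving cells as percentage of untreated controls, IC₅₀ taken from dose–response curves. Three independent experiments for some compounds, two for others.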
# [2] = test system: HT-29; assay: Cytotoxicity against human HT-29 cells after 96 hrs by SRB assay; assay type: functional, cell-based; conditions: HT-29, 96 h; outline: as §1
# [3] = Induction of apoptosis in human WW070327 cells assessed as PARP cleavage at 1 uM after 24 hrs by Western blot analysis; assay type: cell-based; conditions: ww070327, 24 h
# Outline: (§2)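 Cells treated 24 h at 1 μM, then rinsed in PBS and lysed in RIPA buffer with protease inhibitors. 40 μg protein per lane on SDS–PAGE, blotted to nitrocellulose, blocked in 5% milk/PBST, probed 2 h with mouse monoclonals against caspase-3, PARP and actin (loading control). HRP secondary, ECL detection, compared with untreated control.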
# [4] = test system: A-431; assay: Suppression of regrowth in human A431 cells at 10 nM treated for 96 hrs and measured over 10 days by SRB assay; assay type: functional, cell-based
# Outline: (§3)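 SRB regrowth test: cells exposed 96 h to serial dilutions, chosen around IC₉₀, then fixed at once (day 0) or washed drug-free and grown in fresh medium for 2, 4, 6 or 10 days before SRB staining. Three independent experiments.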
# [5] = test system: NCI-H358; assay: Cytotoxicity against human NCI-H358 cells after 96 hrs by SRB assay; assay type: functional, cell-based; conditions: NCI-H358, 96 h; outline: as §1
# [6] = test system: A-431; assay: Cytotoxicity against human A431 cells after 96 hrs by SRB assay; assay type: functional, cell-based; conditions: A-431, 96 h; outline: as §1
# [7] = Cytotoxicity against human 1411HP cells after 96 hrs by SRB assay; assay type: functional, cell-based; outline: as §1
# [8] = test system: A2780; assay: Cytotoxicity against human A2780 cells after 96 hrs by SRB assay; assay type: functional, cell-based; conditions: A2780, 96 h; outline: as §1
# [9] = test system: A549; assay: Cytotoxicity against human A549 cells after 96 hrs by SRB assay; assay type: functional, cell-based; conditions: A549, 96 h; outline: as §1
# [10] = test system: 8505C; assay: Cytotoxicity against human 8505C cells after 96 hrs by SRB assay; assay type: functional, cell-based; outline: as §1
# [11] = test system: FaDu; assay: Cytotoxicity against human FADU cells after 96 hrs by SRB assay; assay type: functional, cell-based; outline: as §1
# [12] = test system: MCF7; assay: Cytotoxicity against human MCF7 cells after 96 hrs by SRB assay; assay type: functional, cell-based; conditions: MCF7, 96 h; outline: as §1
# [13] = test system: 518A2; assay: Induction of apoptosis in human 518A2 cells assessed as PARP cleavage at 1 uM after 24 hrs by Western blot analysis; assay type: functional, cell-based; outline: as §2
# [14] = Cytotoxicity against human NCI-H322 cells after 96 hrs by SRB assay; assay type: functional, cell-based; conditions: NCI-H322, 96 h; outline: as §1
# [15] = Induction of apoptosis in human WW070327 cells assessed as increase in cleaved/activated form of caspase 3 at 1 uM after 24 hrs by Western blot analysis; assay type: cell-based; conditions: ww070327, 24 h; outline: as §2
# [16] = test system: DLD-1; assay: Induction of apoptosis in human DLD1 cells assessed as PARP cleavage at 1 uM after 24 hrs by Western blot analysis; assay type: functional, cell-based; outline: as §2
# [17] = Cytotoxicity against human A253 cells after 96 hrs by SRB assay; assay type: functional, cell-based; conditions: A253, 96 h; outline: as §1
# [18] = test system: DLD-1; assay: Induction of apoptosis in human DLD1 cells assessed as increase in cleaved/activated form of caspase 3 at 1 uM after 24 hrs by Western blot analysis; assay type: functional, cell-based; outline: as §2
# [19] = test system: DLD-1; assay: Cytotoxicity against human DLD1 cells after 96 hrs by SRB assay; assay type: functional, cell-based; conditions: DLD-1, 96 h; outline: as §1
# [20] = Inhibition of tubulin polymerization at 3 uM; conditions: TDE = time-dependent effect
# Outline: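 Commercial fluorescence-based tubulin polymerization kit, run as the manufacturer directs, compounds at 3 μM. Polymerization followed as RFU at excitation 360 nm, emission 465 nm. Three independent experiments.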
# [21] = test system: HCT-116; assay: Cytotoxicity against human HCT116 cells after 96 hrs by SRB assay; assay type: functional, cell-based; conditions: HCT-116, 96 h; outline: as §1
# [22] = test system: A-427; assay: Cytotoxicity against human A427 cells after 96 hrs by SRB assay; assay type: functional, cell-based; conditions: A-427, 96 h; outline: as §1
# [23] = test system: BT-474; assay: Cytotoxicity against human BT474 cells after 96 hrs by SRB assay; assay type: functional, cell-based; conditions: BT-474, 96 h; outline: as §1
# [24] = test system: HL-60; assay: Induction of apoptosis in human HL60 cells at 10 uM after 15 hrs by TUNEL assay; assay type: functional
# Outline: (§4)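 TUNEL with fluorescein-tagged nucleotides labelling 3'-OH DNA ends, on HL-60 and 518A2 cells exposed to 10 μM for 15 h. Apoptotic cells were counted as green fluorescent spots under fluorescence microscopy and related to total cell number.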
# [25] = test system: 518A2; assay: Induction of apoptosis in human 518A2 cells at 10 uM after 15 hrs by TUNEL assay; assay type: functional; outline: as §4
# [26] = test system: A2780; assay: Induction of apoptosis in human A2780 cells assessed as PARP cleavage at 1 uM after 24 hrs by Western blot analysis; assay type: functional, cell-based; outline: as §2
# [27] = test system: HCT-8; assay: Cytotoxicity against human HCT8 cells after 96 hrs by SRB assay; assay type: functional, cell-based; conditions: HCT-8, 96 h; outline: as §1
# [28] = test system: HL-60; assay: Induction of apoptosis in human HL60 cells assessed as processing of procaspase 9 to activated caspase 9 at 10 uM by Western blotting; assay type: functional, cell-based; conditions: TDE = time-dependent effect
# Outline: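 HL-60 cells at 0.5 × 10⁶/mL, exposed to 10 μM (in 1% DMF/99% PBS) at 37 °C, sampled at 0, 3, 7, 24 and 30 h. Lysed in Tris/NaCl/Triton X-100 buffer pH 7.4, 60 μg protein on 12% SDS–PAGE, PVDF blot, anti-caspase-9 1:10,000, HRP secondary, chemiluminescence. Procaspase-9 (~46 kDa) and cleaved form (~35 kDa) followed.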
# [29] = Cytotoxicity against human 2102EP cells after 96 hrs by SRB assay; assay type: functional, cell-based; outline: as §1
# [30] = test system: SW-1736; assay: Cytotoxicity against human SW1736 cells after 96 hrs by SRB assay; assay type: functional, cell-based; conditions: SW-1736, 96 h; outline: as §1
# [31] = test system: A2780; assay: Suppression of regrowth in human A2780 cells at 10 nM treated for 96 hrs and measured over 10 days by SRB assay; assay type: functional, cell-based; outline: as §3
# [32] = Cytotoxicity against human H12.1 cells after 96 hrs by SRB assay; assay type: functional, cell-based; outline: as §1
# [33] = test system: A2780; assay: Induction of apoptosis in human A2780 cells assessed as increase in cleaved/activated form of caspase 3 at 1 uM after 24 hrs by Western blot analysis; assay type: functional, cell-based; outline: as §2
# [34] = test system: A253 cell line; assay: Suppression of regrowth in human A253 cells at 10 nM treated for 96 hrs and measured over 10 days by SRB assay; assay type: functional, cell-based; outline: as §3
# [35] = test system: 518A2; assay: Induction of apoptosis in human 518A2 cells assessed as increase in cleaved/activated form of caspase 3 at 1 uM after 24 hrs by Western blot analysis; assay type: functional, cell-based; outline: as §2
# [36] = Cytotoxicity against human 518A2 cells after 96 hrs by SRB assay; assay type: functional, cell-based; conditions: 518A2, 96 h; outline: as §1
smiles,measurement,setting,value
COc1ccc(/C=C/C(=O)c2cc(OC)c(OC)c(OC)c2)cc1O,IC50,[1],102 nM
same,IC50,[2],2600 nM
same,Activity,[3],Not Active
same,Activity,[4],Active
same,IC50,[5],17.1 nM
same,IC50,[6],15 nM
same,IC50,[7],142 nM
same,IC50,[8],15.6 nM
same,IC50,[9],67.5 nM
same,IC50,[10],49.7 nM
same,IC50,[11],41 nM
same,IC50,[12],22.3 nM
same,Activity,[13],Active
same,IC50,[14],39 nM
same,Activity,[15],Not Active
same,Activity,[16],Active
same,IC50,[17],22.8 nM
same,Activity,[18],Active
same,IC50,[19],32.3 nM
same,Activity,[20],tde
same,IC50,[21],25.1 nM
same,IC50,[22],51.2 nM
same,IC50,[23],193 nM
same,Activity,[24],40%
same,Activity,[25],50%
same,Activity,[26],Active
same,IC50,[27],56 nM
same,Activity,[28],tde
same,IC50,[29],31.4 nM
same,IC50,[30],27.5 nM
same,Activity,[31],Active
same,IC50,[32],33.6 nM
same,Activity,[33],Active
same,Activity,[34],Active
same,Activity,[35],Active
same,IC50,[36],33.6 nM
